According to article PMC6018888 (Drug Design, Development and Therapy, 2018):

System: urinary excretion of uric acid
Assay: Pharmacodynamics: urinary uric acid excretion
Type: in vivo, human
Conditions: for CLUR0–24 / FEUA0–24: mean (95% CI); for percent change from baseline in AeUR over 0–6 hours: non-Asian subjects
In short: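 Total-catch urine was collected at 6- or 12-h intervals from predose to 72 h after dosing on days 1 (fasted ≥10 h, no food 4 h postdose) and 12, and to 24 h on day 6 (fed). Urine uric acid, urine creatinine and serum creatinine were measured. CLUR0–24 = urinary uric acid amount ÷ urate AUC0–24. FEUA0–24 = CLUR0–24 ÷ creatinine clearance × 100.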

[1] = Japanese subjects, 2.5 mg multiple dose, fed
[2] = Japanese subjects, 2.5 mg single dose, fasted
[3] = Japanese subjects, 2.5 mg single dose, fed
[4] = Japanese subjects, 5 mg multiple dose, fed
[5] = Japanese subjects, 5 mg single dose, fasted
[6] = Japanese subjects, 5 mg single dose, fed
[7] = Japanese subjects, 10 mg multiple dose, fed
[8] = Japanese subjects, 10 mg single dose, fasted
[9] = Japanese subjects, 10 mg single dose, fed
[10] = Japanese subjects, 15 mg multiple dose, fed
[11] = Japanese subjects, 15 mg single dose, fasted
[12] = Japanese subjects, 15 mg single dose, fed
[13] = Non-Asian subjects, 10 mg multiple dose, fed
[14] = Non-Asian subjects, 10 mg single dose, fasted
[15] = Non-Asian subjects, 10 mg single dose, fed

For `CC(C)(Sc1ccncc1-c1ccc(C#N)c2ccccc12)C(=O)O` [verinurad], the “CLUR0–24” value [1] was 12.2 (10.3–14.2) mL/min, the “FEUA0–24” value [1] was 7.57 (6.74–8.41) % and the “CLUR0–24” value [2] was 7.82 (6.90–8.74) mL/min. The “FEUA0–24” value [2] was 7.72 (6.01–9.43) %, the “CLUR0–24” value [3] was 11.4 (9.74–13.0) mL/min and the “FEUA0–24” value [3] was 7.75 (6.80–8.70) %. For the same compound, the “percent change from baseline in AeUR, 0–6 hour interval” value (“percent change … 0–6 hour interval” for short) (Japanese subjects, 2.5 mg, day 1 (fasted)) was 18%, the “percent change … 0–6 hour interval” value (Japanese subjects, 2.5 mg, day 6 (fed)) was 62% and the “percent change … 0–6 hour interval” value (Japanese subjects, 2.5 mg, day 12 (steady-state, fed)) was −17%. The “CLUR0–24” value [4] was 13.7 (9.35–18.1) mL/min, the “FEUA0–24” value [4] was 14.5 (9.93–19.1) % and the “CLUR0–24” value [5] was 10.9 (8.88–12.9) mL/min. The “FEUA0–24” value [5] was 9.05 (7.20–10.9) %, the “CLUR0–24” value [6] was 16.0 (11.7–20.3) mL/min and the “FEUA0–24” value [6] was 11.2 (7.42–14.9) %. The “percent change … 0–6 hour interval” value (Japanese subjects, 5 mg, day 1 (fasted)) was 59%, the “percent change … 0–6 hour interval” value (Japanese subjects, 5 mg, day 6 (fed)) was 114% and the “percent change … 0–6 hour interval” value (Japanese subjects, 5 mg, day 12 (steady-state, fed)) was −35%. The “CLUR0–24” value [7] was 19.7 (16.7–22.7) mL/min, the “FEUA0–24” value [7] was 13.7 (10.8–16.6) % and the “CLUR0–24” value [8] was 14.3 (10.7–17.9) mL/min. For the same compound, the “FEUA0–24” value [8] was 10.8 (7.87–13.6) %, the “CLUR0–24” value [9] was 16.0 (9.88–22.1) mL/min and the “FEUA0–24” value [9] was 20.5 (11.3–29.6) %. For the same compound, the “percent change … 0–6 hour interval” value (Japanese subjects, 10 mg, day 1 (fasted)) was 114%, the “percent change … 0–6 hour interval” value (Japanese subjects, 10 mg, day 6 (fed)) was 131% and the “percent change … 0–6 hour interval” value (Japanese subjects, 10 mg, day 12 (steady-state, fed)) was −33%. For the same compound, the “CLUR0–24” value [10] was 23.9 (14.9–32.9) mL/min, the “FEUA0–24” value [10] was 16.0 (10.7–21.2) % and the “CLUR0–24” value [11] was 15.0 (6.40–23.6) mL/min. The “FEUA0–24” value [11] was 14.5 (7.08–22.0) %, the “CLUR0–24” value [12] was 12.1 (4.04–20.2) mL/min and the “FEUA0–24” value [12] was 9.61 (2.96–16.3) %. For the same compound, the “percent change … 0–6 hour interval” value (Japanese subjects, 15 mg, day 1 (fasted)) was 77%, the “percent change … 0–6 hour interval” value (Japanese subjects, 15 mg, day 6 (fed)) was 49% and the “percent change … 0–6 hour interval” value (Japanese subjects, 15 mg, day 12 (steady-state, fed)) was 6%. For the same compound, the “CLUR0–24” value [13] was 20.6 (13.7–27.4) mL/min, the “FEUA0–24” value [13] was 13.2 (8.45–17.9) % and the “CLUR0–24” value [14] was 15.3 (7.35–23.3) mL/min. The “FEUA0–24” value [14] was 10.4 (4.84–16.0) %, the “CLUR0–24” value [15] was 18.6 (8.95–28.2) mL/min and the “FEUA0–24” value [15] was 11.7 (6.44–17.0) %. For the same compound, the “percent change from baseline in AeUR over 0–6 hours” value (shortened to “percent change … over 0–6 hours”) (10 mg, day 1) was 70%, the “percent change … over 0–6 hours” value (10 mg, day 6) was 141% and the “percent change … over 0–6 hours” value (10 mg, day 12) was -41%.
